Reference: PubChem BioAssay AID623921 (The Scripps Research Institute Molecular Screening Center, 2012)
“And” between values parts separate entries of the source, which are not always exact repeats. Equal entries are not always repeated. The source made the active and inactive calls.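 How the source made its calls: active means remaining nuclease activity at or below 52% of the solvent-only control; inactive means the rest.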

Each molecule was assayed against RecBCD enzyme subunit RecC (Escherichia coli (strain K12)) + RecBCD enzyme subunit RecB (Escherichia coli (strain K12)) (UniProt P07648+P08394) (assay: purified RecBCD nuclease inhibitors, late-stage follow-up, counter-screen for AddAB inhibitor project, biochemical, radioactivity readout, 100 µM single dose (AID 623921)). Conditions: [3H] dsDNA nuclease, TCA-soluble radioactivity, at 100 µM, hits give low values.
RecBCD enzyme subunit RecC (Escherichia coli (strain K12)) + RecBCD enzyme subunit RecB (Escherichia coli (strain K12)), sequence (P07648 whole entry, looked up): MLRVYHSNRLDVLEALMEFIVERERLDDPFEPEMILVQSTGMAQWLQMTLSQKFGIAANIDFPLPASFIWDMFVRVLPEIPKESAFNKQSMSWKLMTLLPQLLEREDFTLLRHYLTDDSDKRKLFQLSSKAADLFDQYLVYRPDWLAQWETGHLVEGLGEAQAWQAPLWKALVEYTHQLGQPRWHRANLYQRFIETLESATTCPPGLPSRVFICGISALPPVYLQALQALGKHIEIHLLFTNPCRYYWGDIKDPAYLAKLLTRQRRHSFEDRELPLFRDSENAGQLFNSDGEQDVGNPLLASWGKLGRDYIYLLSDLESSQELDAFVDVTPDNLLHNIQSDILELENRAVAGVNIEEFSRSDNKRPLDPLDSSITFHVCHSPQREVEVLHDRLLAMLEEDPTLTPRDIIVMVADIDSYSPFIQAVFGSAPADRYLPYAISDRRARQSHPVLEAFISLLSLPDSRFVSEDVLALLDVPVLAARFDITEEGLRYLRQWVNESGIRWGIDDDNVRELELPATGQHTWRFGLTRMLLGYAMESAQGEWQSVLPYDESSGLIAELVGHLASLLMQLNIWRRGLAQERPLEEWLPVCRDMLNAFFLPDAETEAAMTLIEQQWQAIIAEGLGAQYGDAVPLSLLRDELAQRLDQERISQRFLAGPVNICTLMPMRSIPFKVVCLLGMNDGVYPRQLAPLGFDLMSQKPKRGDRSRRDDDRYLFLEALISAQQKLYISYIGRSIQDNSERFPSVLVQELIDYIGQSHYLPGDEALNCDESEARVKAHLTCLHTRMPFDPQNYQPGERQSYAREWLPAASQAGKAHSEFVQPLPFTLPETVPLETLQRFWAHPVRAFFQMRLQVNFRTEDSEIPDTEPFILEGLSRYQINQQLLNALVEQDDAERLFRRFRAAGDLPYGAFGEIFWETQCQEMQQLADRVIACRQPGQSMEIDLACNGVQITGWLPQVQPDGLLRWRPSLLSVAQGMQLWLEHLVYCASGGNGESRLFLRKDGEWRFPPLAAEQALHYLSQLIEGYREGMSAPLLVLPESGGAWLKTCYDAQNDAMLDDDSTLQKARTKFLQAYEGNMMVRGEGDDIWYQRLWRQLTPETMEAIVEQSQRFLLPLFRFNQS
RecBCD enzyme subunit RecC (Escherichia coli (strain K12)) + RecBCD enzyme subunit RecB (Escherichia coli (strain K12)), sequence (P08394 whole entry, looked up): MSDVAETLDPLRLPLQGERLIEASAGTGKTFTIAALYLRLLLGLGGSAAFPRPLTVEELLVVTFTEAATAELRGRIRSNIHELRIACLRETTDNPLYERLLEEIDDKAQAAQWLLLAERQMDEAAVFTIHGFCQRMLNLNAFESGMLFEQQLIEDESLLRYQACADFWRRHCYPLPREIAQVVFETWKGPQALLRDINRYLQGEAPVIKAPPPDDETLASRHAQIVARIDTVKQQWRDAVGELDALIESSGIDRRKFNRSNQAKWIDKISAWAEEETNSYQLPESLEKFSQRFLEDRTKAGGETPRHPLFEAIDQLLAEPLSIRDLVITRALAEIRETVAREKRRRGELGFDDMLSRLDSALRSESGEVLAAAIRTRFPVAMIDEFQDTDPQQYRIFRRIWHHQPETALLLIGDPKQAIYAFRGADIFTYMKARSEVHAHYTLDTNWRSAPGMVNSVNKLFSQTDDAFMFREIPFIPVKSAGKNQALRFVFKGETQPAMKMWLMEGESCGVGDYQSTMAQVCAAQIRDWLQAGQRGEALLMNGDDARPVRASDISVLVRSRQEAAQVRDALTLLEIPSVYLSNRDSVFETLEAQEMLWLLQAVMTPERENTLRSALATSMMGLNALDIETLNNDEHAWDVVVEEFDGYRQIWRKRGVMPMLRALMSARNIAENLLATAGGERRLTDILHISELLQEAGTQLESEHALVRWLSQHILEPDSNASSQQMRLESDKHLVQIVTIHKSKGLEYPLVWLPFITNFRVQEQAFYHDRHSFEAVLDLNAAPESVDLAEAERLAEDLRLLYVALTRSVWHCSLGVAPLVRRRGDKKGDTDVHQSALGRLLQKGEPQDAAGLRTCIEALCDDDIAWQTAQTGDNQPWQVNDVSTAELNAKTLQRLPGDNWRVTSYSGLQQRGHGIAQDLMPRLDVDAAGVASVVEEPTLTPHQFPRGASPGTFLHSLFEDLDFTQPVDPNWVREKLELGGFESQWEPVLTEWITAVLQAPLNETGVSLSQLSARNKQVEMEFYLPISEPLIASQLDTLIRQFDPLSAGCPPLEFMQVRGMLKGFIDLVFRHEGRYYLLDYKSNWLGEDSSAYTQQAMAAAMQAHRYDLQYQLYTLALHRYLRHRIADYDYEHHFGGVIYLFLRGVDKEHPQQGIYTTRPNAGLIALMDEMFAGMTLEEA
How it was run: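 Test system: purified E. coli RecBCD / Compound: single nominal 100 µM compound dose, 5% DMSO final / Timing: enzyme-compound mix on ice, 20 min reaction at 37 °C / Technique: scintillation counting of acid-soluble tritium after TCA precipitation / Evaluation: remaining nuclease activity as % of DMSO reactions, background-subtracted / Benchmarks: DMSO reactions and no-enzyme background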
For `CC1CCc2c(sc(NC(=O)c3ccc([N+](=O)[O-])o3)c2N)C1` (stereo not drawn), the remaining enzyme activity was 110% (inactive). With `CCn1cc(C(=O)O)c(=O)c2cnc(N3CCN(C(=S)NC(=O)c4ccco4)CC3)nc21` the remaining enzyme activity was 84% (inactive). `CCn1cc(C(=O)O)c(=O)c2cnc(N3CCN(C(=S)Nc4cccc(C(F)(F)F)c4)CC3)nc21` gave a remaining enzyme activity of -2%. `CSc1ncc(Cl)c(C(=O)Nc2sc3c(c2C(=O)NC2CCS(=O)(=O)C2)CCC(C)C3)n1` (stereo not drawn) was tested, and the remaining enzyme activity was 76% (inactive). `CCn1cc(C(=O)O)c(=O)c2cnc(N3CCN(C(=S)NC(C)c4ccccc4)CC3)nc21` (stereo not drawn) was tested, and the remaining enzyme activity was 1%. With `CC1CCc2c(sc(NC(=O)c3cccs3)c2C#N)C1` (stereo not drawn) the remaining enzyme activity was 89% (inactive). `Cn1nccc1C(=O)Nc1sc2c(c1C#N)CCCC2` was tested, and the remaining enzyme activity was 71% (inactive). `N#Cc1c(NC(=O)c2ccccc2)sc2c1CCC2` was tested, and the remaining enzyme activity was 94% (inactive). With `CCn1cc(C(=O)O)c(=O)c2cnc(N3CCN(C(=S)NC)CC3)nc21` the remaining enzyme activity was 35%. `CCn1cc(C(=O)O)c(=O)c2cc(F)c(N3CCN(C(=S)Nc4ccccc4C(F)(F)F)CC3)cc21` showed a remaining enzyme activity of 45%. For `CCn1cc(C(=O)O)c(=O)c2cnc(N3CCN(C(=S)Nc4ccccc4C)CC3)nc21`, the remaining enzyme activity was 40%. `N#Cc1c(NC(=O)c2cccc(F)c2)sc2c1CCCC2` was tested, and the remaining enzyme activity was 110% (inactive). For `CCn1cc(C(=O)O)c(=O)c2cnc(N3CCN(C(=S)NC(=O)c4cccc(C)c4)CC3)nc21`, the remaining enzyme activity was 11%. For `COC(=O)c1c(-c2ccccc2)csc1NC(=O)c1cnccn1`, the remaining enzyme activity was 28%. With `Nc1c(NC(=O)c2ccc([N+](=O)[O-])o2)sc2c1CCCC2` the remaining enzyme activity was 98% (inactive). `CCn1cc(C(=O)O)c(=O)c2cnc(N3CCN(C(=S)Nc4ccccc4C(F)(F)F)CC3)nc21` showed a remaining enzyme activity of 30%. `C=CCNC(=S)N1CCN(c2ncc3c(=O)c(C(=O)O)cn(CC)c3n2)CC1` was tested, and the remaining enzyme activity was 63% (inactive). `CCn1cc(C(=O)O)c(=O)c2cnc(N3CCN(C(=S)NC4CC5CCC4C5)CC3)nc21` (stereo not drawn) gave a remaining enzyme activity of 1%. Molecule `CCn1cc(C(=O)O)c(=O)c2cnc(N3CCN(C(=S)Nc4ccc(F)cc4)CC3)nc21` has a remaining enzyme activity of 19%. `CCn1cc(C(=O)O)c(=O)c2cnc(N3CCN(C(=S)Nc4ccccc4F)CC3)nc21` showed a remaining enzyme activity of 31%. With `COC(=O)c1c(-c2cccc(C)c2)csc1NC(=O)c1cnccn1` the remaining enzyme activity was 88% (inactive). `N#Cc1c(NC(=O)c2cnccn2)sc2c1CCCCCC2` was tested, and the remaining enzyme activity was 71% (inactive). `CCn1cc(C(=O)O)c(=O)c2cnc(N3CCN(C(=O)Nc4ccccc4)CC3)nc21` was tested, and the remaining enzyme activity was 83% (inactive). `N#Cc1c(NC(=O)c2cc(-c3ccccc3)on2)sc2c1CCCC2` gave a remaining enzyme activity of 34%. In the case of `CCn1cc(C(=O)O)c(=O)c2cnc(N3CCN(C(=S)NC(=O)c4ccccc4Cl)CC3)nc21`, the remaining enzyme activity is reported as 58% (inactive). In the case of `CC1CCc2c(sc(NC(=O)c3cnccn3)c2C#N)C1` (stereo not drawn), the remaining enzyme activity is reported as 83% (inactive). Work on `Cc1sc(NC(=O)c2cnccn2)c(C(=O)OC(C)C)c1-c1ccccc1` yielded a remaining enzyme activity of 44%. Work on `CCn1cc(C(=O)O)c(=O)c2cnc(N3CCN(C(=S)Nc4ccc(Cl)cc4)CC3)nc21` yielded a remaining enzyme activity of -1%. Molecule `N#Cc1c(NC(=O)c2ccco2)sc2c1CCC2` has a remaining enzyme activity of 41%. `CCC(C)(C)C1CCc2c(sc(NC(=O)c3cnccn3)c2C#N)C1` (stereo not drawn) was tested, and the remaining enzyme activity was 85% (inactive). For `CCn1cc(C(=O)O)c(=O)c2cnc(N3CCNCC3)nc21`, the remaining enzyme activity was 110% (inactive). With `CCn1cc(C(=O)O)c(=O)c2cc(F)c(N3CCN(C(=S)Nc4cccc(C(F)(F)F)c4)CC3)cc21` the remaining enzyme activity was 12%. `CCn1cc(C(=O)O)c(=O)c2cnc(N3CCN(C(=S)NCc4ccccc4)CC3)nc21` gave a remaining enzyme activity of 7%. For `CCn1cc(C(=O)O)c(=O)c2cnc(N3CCN(C(=S)Nc4ccc5c(c4)OCO5)CC3)nc21`, the remaining enzyme activity was 4%. For `CC1(C)Cc2c(sc(NC(=O)c3ccco3)c2C#N)CO1`, the remaining enzyme activity was 90% (inactive). `CCn1cc(C(=O)O)c(=O)c2cnc(N3CCN(C(=S)Nc4ccc5c(c4)OCCO5)CC3)nc21` was tested, and the remaining enzyme activity was 34%. In the case of `CCn1cc(C(=O)O)c(=O)c2cnc(N3CCN(C(=S)Nc4ccccc4OC)CC3)nc21`, the remaining enzyme activity is reported as 26%. `Cc1ccc(C(=O)Nc2sc3c(c2C#N)CCC3)o1` was tested, and the remaining enzyme activity was 84% (inactive). `CNC(=O)c1c(NC(=O)c2nc(SCc3ccccc3)ncc2Cl)sc2c1CCCC2` was tested, and the remaining enzyme activity was 26%. With `CCn1cc(C(=O)O)c(=O)c2cnc(N3CCN(C(=S)NC(=O)c4cccnc4)CC3)nc21` the remaining enzyme activity was 40%. `Cc1ccc(C(=O)Nc2sc3c(c2C#N)CCCCC3)o1` was tested, and the remaining enzyme activity was 106% (inactive). Molecule `Cc1sc(NC(=O)c2ccc(Br)o2)c(C#N)c1C` has a remaining enzyme activity of 51%. `NC(=O)c1c(NC(=O)c2cnccn2)sc2c1CCCC2` was tested, and the remaining enzyme activity was 85% (inactive). With `N#Cc1c(NC(=O)c2ccccc2C(=O)O)sc2c1CCCC2` the remaining enzyme activity was 110% (inactive). `N#Cc1c(NC(=O)c2cnccn2)sc2c1CCCC2` was tested, and the remaining enzyme activity was 21% and 30%. `N#Cc1c(NC(=O)c2ccc(-c3ccccc3[N+](=O)[O-])o2)sc2c1CCCC2` was tested, and the remaining enzyme activity was 120% (inactive). `CCn1cc(C(=O)O)c(=O)c2cnc(N3CCN(C(=S)Nc4ccccc4)CC3)nc21` gave a remaining enzyme activity of 23%. In the case of `N#Cc1c(NC(=O)c2ccc([N+](=O)[O-])o2)sc2c1CCCC2`, the remaining enzyme activity is reported as 110% (inactive). For `CC1CCc2c(sc(NC(=O)c3ccc([N+](=O)[O-])o3)c2C#N)C1` (stereo not drawn), the remaining enzyme activity was 110% (inactive). For `COC(=O)c1c(NC(=O)c2cnccn2)sc2c1CCCC2`, the remaining enzyme activity was 78% (inactive). `CSc1ncc(Cl)c(C(=O)Nc2sc3c(c2C#N)CCC(C)C3)n1` (stereo not drawn) was tested, and the remaining enzyme activity was 88% (inactive). `N#Cc1c(NC(=O)C2CC=CCC2C(=O)O)sc2c1CCC2` (stereo not drawn) was tested, and the remaining enzyme activity was 77% (inactive). `CCn1cc(C(=O)O)c(=O)c2cnc(N3CCN(C(=S)Nc4ccccc4Cl)CC3)nc21` gave a remaining enzyme activity of 28%.
